Rpn11 inh: Rpn11 (PSMD14) deubiquitinase inhibitors, primary screen, biochemical, fluorescence polarization, uHTS; inhibition, % at 20 µM; 0.59% of 360,000 active; human 26S proteasome, Ub4-pepOG fluorescence polarization; 20S core pre-blocked with epoxomicin;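 active means inhibition at 20 µM, scaled to each plate's controls, above about 33%, limit read from the data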
Target sequence (O00487 whole entry, looked up): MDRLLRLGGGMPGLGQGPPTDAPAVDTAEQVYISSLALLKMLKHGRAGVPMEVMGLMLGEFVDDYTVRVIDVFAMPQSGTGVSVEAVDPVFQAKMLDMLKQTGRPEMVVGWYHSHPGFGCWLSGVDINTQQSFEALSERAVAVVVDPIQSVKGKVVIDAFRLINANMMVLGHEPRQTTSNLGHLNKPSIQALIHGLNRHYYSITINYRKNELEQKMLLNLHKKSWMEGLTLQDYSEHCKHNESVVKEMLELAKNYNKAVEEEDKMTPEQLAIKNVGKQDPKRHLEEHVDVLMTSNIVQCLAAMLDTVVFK
SUMO1 PPI mod: modulators of SUMO1 protein-protein interactions, primary screen, biochemical, uHTS | Small ubiquitin-related modifier 1 (Homo sapiens), P63165 | SUMO1 binding to a labelled peptide, TR-FRET, 1 h | inhibition, % at 20 µM | 0.33% of 360,000 active; in the data active means inhibition above about 37%
Target sequence (P63165 whole entry, looked up): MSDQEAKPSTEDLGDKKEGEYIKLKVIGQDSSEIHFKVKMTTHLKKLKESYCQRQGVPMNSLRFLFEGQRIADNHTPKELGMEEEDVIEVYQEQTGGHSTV
STEP block: STEP phosphatase inhibitors, primary screen, biochemical, fluorescence intensity, uHTS. Tyrosine-protein phosphatase non-receptor type 5 (Homo sapiens), P54829. 0.25% of 360,000 active. recombinant STEP, OMFP fluorogenic substrate. inhibition, % at 20 µM;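 active means inhibition at 20 µM, scaled per plate between control wells, above about 37%, limit read from the data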
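Assay system: isolated STEP enzyme. Buffer or medium: pH 6.0 Bis-Tris with DTT and Tween 20. Also added: fluorogenic phosphatase substrate OMFP at 25 µM final. Dosing: 20 µM, 1% DMSO. Timing: 20 min reaction, room temperature, in the dark. Measured by: fluorescence intensity, excitation 480 nm, emission 540 nm. Evaluation: normalized % inhibition.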
Scp1 inh: Scp-1 phosphatase inhibitors, primary screen, biochemical, colorimetric, uHTS | Recombinant Scp1, phosphopeptide, malachite green phosphate absorbance | 0.88% of 340,000 active | inhibition, % at 20 µM | Carboxy-terminal domain RNA polymerase II polypeptide A small phosphatase 1 (Homo …;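 active means inhibition above about 50% at 20 µM, limit read from the data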
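Times: enzyme reaction 45 min at room temperature, colour 5 min, stabilisation 30 min. Material: SCP-1 catalytic fragment, aa 76-261. Medium: Acidic Tris acetate buffer with magnesium and detergent. Signal: colorimetric free-phosphate detection, absorbance 630 nm. Read-out basis: % inhibition of SCP-1 phosphate liberation. Reagent: Phosphorylated 17-residue peptide substrate.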
DNMT1 block: human DNMT1 methyltransferase inhibitors, primary screen, biochemical, molecular beacon, fluorescence, HinP1I cleavage, uHTS. DNA (cytosine-5)-methyltransferase 1 (Homo sapiens), P26358. inhibition (reported as % activation of signal), % at 10 µM. 0.83% of 360,000 active. AID 588458, 2011; in the data active means inhibition above about 50%
LMPTP block: LMPTP phosphatase inhibitors, primary screen, biochemical, fluorescence intensity, uHTS | Low molecular weight phosphotyrosine protein phosphatase (Homo sapiens), P24666 | recombinant LMPTP-A, OMFP fluorogenic substrate | inhibition, % at 20 µM | 0.22% of 360,000 active;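 active means compounds that cut the enzyme signal by at least half of the control window in the single-dose screen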
Target sequence (P24666 whole entry, looked up): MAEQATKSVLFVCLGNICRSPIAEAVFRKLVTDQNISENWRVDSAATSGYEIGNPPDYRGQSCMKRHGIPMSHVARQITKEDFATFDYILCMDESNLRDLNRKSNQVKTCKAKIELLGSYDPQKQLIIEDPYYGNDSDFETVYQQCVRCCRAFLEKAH
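Material: LMPTP-A; amount: 0.625 nM enzyme; doses: single 20 µM dose; times: reaction 50 min, room temperature, dark; technique: fluorescence intensity of OMFP turnover product; benchmarks: no-enzyme and uninhibited controls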
DNMT1 interf DR: spectral interference with molecular beacon fluorescence, dose response, artefact control for DNMT1 inhibitor project, biochemical, fluorescent molecular beacon. shares compounds with DNMT1 block. spectral interference counter-screen. IC50, µM. 200 tested, under 10 active. AID 602382, 2012; call rule not given here
DNMT1 inh conf: DNMT1 methyltransferase inhibitor retest, confirmation, biochemical, molecular beacon, fluorescence, single concentration; shares compounds with DNMT1 block; DNMT1 molecular beacon HinP1I cleavage; inhibition, % at 10 µM; 8% of 2,300 active; AID 602385, 2012;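 active means average inhibition of at least 30% in the single-concentration confirmation test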
DNMT1 interf: counter-screen for DNMT1 inhibitors: spectral interference. DNMT1 molecular beacon spectral interference counterscreen, fluorescence 485/520. AID 602387. 1% of 2,300 active. activation (fluorescence interference), % at 10 µM. shares compounds with DNMT1 block;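 active means activation of at least 30% at 10 µM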;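 further: DNMT1 catalytic domain with a HinP1I cleavage step and a FAM/dabcyl DNA beacon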
Numbers stand for hits; - = inactive; . = no result given. This is a sample that favours compounds with a hit; in the whole collection about 2.3% have one here.

SMILES | Rpn11 inh | SUMO1 PPI mod | STEP block | Scp1 inh | DNMT1 block | LMPTP block | DNMT1 inh conf | DNMT1 interf | others
Cc1ccc(S(=O)(=O)N2CCCC2CNC(=O)C(=O)Nc2ccc(F)cc2)cc1 (centres undefined) | - | - | - | - | 54.2 | - | - | -
S=C1Nc2ccccc2CS1 | - | - | - | . | - | - | . | .
COCCCC1CCN(Cc2nc(Cc3ccccc3Cl)no2)CC1 | - | - | - | - | - | - | . | .
CC(C)C(NC(=S)Nc1ccccc1)C(=O)O (centres undefined) | - | - | - | - | - | - | . | .
CON(c1nc(Cl)nc(N(C)C)n1)S(=O)(=O)c1ccc(C)cc1 | - | - | - | - | - | - | . | .
COC(=O)c1ccc(CCc2cc(O)ccc2O)cc1 | - | - | - | - | 72.3 | - | - | -
O=C(CCl)N1N=C(c2ccco2)CC1c1ccco1 (centres undefined) | - | - | - | - | 87 | - | - | -
O=C(NCCc1c[nH]c2ccccc12)c1ccc2c(c1)OCO2 | - | - | - | - | - | - | . | .
CC1CCN(S(=O)(=O)c2ccc(-c3nnc(SCc4cccnc4)o3)cc2)CC1 | - | - | - | - | 55 | - | - | -
O=C(O)c1c2c(nc3ccccc13)/C(=C/c1ccc(OC(F)F)cc1)CCC2 | - | - | - | - | - | - | . | .
CCCNC(=O)C1(S(=O)(=O)c2ccccc2)CC=CC1 | - | - | - | - | 91.6 | - | - | -
O=C(Nc1cc(Cl)cc(Cl)c1)N1CCCC1 | - | - | - | - | - | - | . | .
COc1ccccc1/C=C/C=c1\sc2nc(=O)c(Cc3ccccc3)nn2c1=O | - | - | - | - | 93 | - | - | -
CN(C)CCc1cc2c(c3c1ccc1ccccc13)OCO2 | - | - | - | - | 59.8 | - | 36.9 | - | DNMT1 interf DR=-
O=C(Nc1cnn(C23CC4CC(CC(C4)C2)C3)c1)c1cnn2c(C(F)(F)F)cc(-c3ccco3)nc12 | - | - | - | - | 58.3 | - | - | -
Cc1nc(NCc2cccnc2)c2c3c(sc2n1)CCCC3 | - | - | - | - | 51 | - | - | -
C=CCn1c(N)c(C(=O)OC(C)(C)C)c2nc3ccccc3nc21 | - | - | - | - | - | - | . | .
COC(=O)c1ccc(-c2nc3cc(Cl)c(N)cc3s2)cc1 | - | - | - | - | 55.5 | - | - | -
O=C(CCc1ccc(S(=O)(=O)N2CCOCC2)cc1)OCc1nc2ccccc2s1 | - | - | - | - | 99 | - | - | -
COc1cccc(N2CC34C=CC(O3)C(C(=O)O)C4C2=O)c1 (centres undefined) | - | - | - | - | 53 | - | - | -
Cc1ccc(NC(=O)c2nc[nH]c2C(=O)NCCCCNC(=O)c2[nH]cnc2C(=O)Nc2ccc(C)cc2)cc1 | - | - | - | - | 89 | - | - | -
Cc1nc(Br)c(Br)c(C)c1Br | - | - | - | - | - | - | . | .
O=C(N=Nc1c(O)[nH]c2ccccc12)c1ccccc1NS(=O)(=O)c1cccs1 | - | - | - | - | - | - | . | .
CCc1ccc2c(c1)c1nc(C)sc1n2CC | - | - | - | - | 51.2 | - | - | -
COc1ccc(NC(=O)c2c[nH]c(=O)n(-c3ccc(C)c(C)c3)c2=O)cc1OC | - | - | - | - | - | - | . | .
SMILES | Rpn11 inh | SUMO1 PPI mod | STEP block | Scp1 inh | DNMT1 block | LMPTP block | DNMT1 inh conf | DNMT1 interf | others
CCn1c(SCC(=O)NC(=O)NCc2ccco2)nc2sc(C)c(C)c2c1=O | - | 50 | - | - | 78 | - | - | -
N#CC1=C(N)OC2=C(C(=O)CCC2)C1c1ccncc1 (centres undefined) | - | - | - | - | 75 | - | - | -
O=C(NNC(=O)NC1CCCCC1)NC1CCCCC1 | - | - | - | - | - | - | . | .
COC(=O)[C@]12CCCCC=C1N(Cc1ccc(Cl)cc1Cl)C(=O)[C@H](CC(=O)N1CCOCC1)C2 | . | - | . | . | . | - | . | .
CCN(c1ccccc1)S(=O)(=O)c1ccc(C(=O)NCc2ccco2)cc1 | - | - | - | - | - | - | . | .
CCOc1ccccc1NC(=O)Nc1cccc(S(N)(=O)=O)c1 | - | - | - | - | - | - | . | .
CCOc1cccc2cc(C(=O)NCc3cccnc3)c(=O)oc12 | - | - | - | - | - | - | . | .
CC(C)(C)OC(=O)NCc1ccc(NC(=O)c2nc[nH]c2C(=O)NCCCNC(=O)c2[nH]cnc2C(=O)Nc2ccc(CNC(=O)OC(C)(C)C)cc2)cc1 | - | - | - | - | 60 | - | - | -
Cc1ccc(C(=O)Nc2ccc(N3CCCC3)cc2)c(C)c1 | - | - | - | - | 54.2 | - | - | -
N#Cc1c2ccc(OCC(=O)NCc3ccco3)cc2n2ccccc12 | - | - | - | - | 62 | - | - | -
COc1ccc(/C=C2/C(=O)N(c3nc4ccccc4s3)N=C2CSc2ccc(Cl)cc2)cc1 | - | - | - | - | 65.1 | - | 53.6 | - | DNMT1 interf DR=-
CCCn1c(=O)c2[nH]c(-c3ccc(OCC(=O)Nc4ccc(C#N)cc4)cc3)nc2n(CCC)c1=O | - | - | - | - | - | - | . | .
O=C(NCCCO)C(=O)NCc1ccccn1 | - | - | - | - | - | - | . | .
CS(=O)(=O)Nc1cccc2[nH]ncc12 | - | - | - | - | - | - | . | .
NS(=O)(=O)c1ccc(N/N=C/c2cn(-c3ccccc3)nc2-c2cccs2)c([N+](=O)[O-])c1 | - | - | - | - | - | - | - | -
CCOc1ccc(C(=O)CCC(=O)NCC(=O)Nc2c(C)cccc2C)cc1 | - | - | - | - | - | - | . | .
O=C(COC(=O)c1ccc([N+](=O)[O-])s1)Nc1ccccc1 | - | - | - | - | - | - | . | .
O=C(c1cccc(Cl)c1)N1CCN(Cc2ccc3c(c2)OCO3)CC1 | - | - | - | - | 90 | - | - | -
